Structures are written as SMILES. Calls of active or inactive are those of the source. The rule behind the calls is not given here.

In ChEMBL document CHEMBL4152279, “Synthesis, cytotoxic evaluation and target identification of thieno[2,3-d]pyrimidine derivatives with a dithiocarbamate side chain at C2 position” (Eur J Med Chem, 2018) one finds Activity and inhibition data, which are given here for one molecule.

The test system of experiment [1] is A549. Kind of experiment: Binding affinity to tubulin beta in human A549 cells at 0.15 mM after 4 hrs by HPLC-MS based pull down assay relative to control. The experiment is classed as cell-based. The method, boiled down:
(§1)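 A549 lysate in NETN buffer (pH 8.0, 0.5% NP-40) incubated with biotinylated probe (0.15 mM final) 4 h at 4 °C, with biotin or control probe as comparators. Streptavidin Dynabeads 1 h at 4 °C, six NETN washes, proteins eluted by boiling in SDS buffer. After trypsin digestion, identification by LC-MS/MS on Q Exactive HF.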

The subject of experiment [2] is A549. Kind of experiment: Binding affinity to tubulin alpha-3E in human A549 cells at 0.15 mM after 4 hrs by HPLC-MS based pull down assay relative to control. The experiment is classed as cell-based. Put shortly:
as §1

The species named for experiment [3] is Sus scrofa. Kind of experiment: Inhibition of colchicine binding to porcine tubulin treated 2 hrs post colchicine treatment by pull down assay. Put shortly: (§2)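 Porcine neuronal tubulin was preincubated with excess taxol, colchicine, vinblastine or nocodazole for 2 h at 4 °C. Biotinylated probe was then added in NETN buffer, followed by streptavidin Dynabead pull-down for 1 h at 4 °C and six washes. Bound α-tubulin was detected by SDS–PAGE and immunoblot. Three independent experiments.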

The species named for experiment [4] is Sus scrofa. Kind of experiment: Inhibition of vinblastine binding to porcine tubulin treated 2 hrs post colchicine treatment by pull down assay. Put shortly:
as §2

Experiment [5] is filed under the species Sus scrofa. Kind of experiment: Inhibition of nocodazole binding to porcine tubulin treated 2 hrs post colchicine treatment by pull down assay. The method, boiled down:
as §2

For experiment [6], the target named is Probable ATP-dependent RNA helicase DDX17 (Homo sapiens) (UniProt Q92841). Kind of experiment: Binding affinity to DDX17 in human A549 cells at 0.15 mM after 4 hrs by HPLC-MS based pull down assay relative to control. The class given is cell-based. Put shortly: as §1
The species named for experiment [7] is Sus scrofa. The experiment is described as follows: Inhibition of taxol binding to porcine tubulin treated 2 hrs post colchicine treatment by pull down assay. Put shortly: as §2
In experiment [8] the target is Serine/arginine-rich splicing factor 9 (Homo sapiens) (UniProt Q13242). Kind of experiment: Binding affinity to serine/arginine-rich-splicing factor 9 in human A549 cells at 0.15 mM after 4 hrs by HPLC-MS based pull down assay relative to control. The experiment is classed as cell-based. Put shortly:
as §1

For experiment [9], the species on record is Sus scrofa. Kind of experiment: Inhibition of colchicine binding to porcine tubulin preincubated with tubulin followed by colchicine treatment measured after 2 hrs by immunoblot analysis. In general terms: A western blot detects proteins with antibodies after separation by electrophoresis.
The species named for experiment [10] is Sus scrofa. The experiment is described as follows: Inhibition of nocodazole binding to porcine tubulin preincubated with tubulin followed by nocodazole treatment measured after 2 hrs by immunoblot analysis.
Experiment [11] deals with Tubulin alpha-1C chain (Homo sapiens) (UniProt Q9BQE3). Kind of experiment: Binding affinity to tubulin alpha-1C in human A549 cells at 0.15 mM after 4 hrs by HPLC-MS based pull down assay relative to control. The class given is cell-based. Put shortly:
as §1

For experiment [12], the target named is Tubulin beta-4B chain (Homo sapiens) (UniProt P68371). Kind of experiment: Binding affinity to tubulin beta-4B in human A549 cells at 0.15 mM after 4 hrs by HPLC-MS based pull down assay relative to control. The experiment is classed as cell-based. The method, boiled down:
as §1

For experiment [13], the species on record is Sus scrofa. The experiment is described as follows: Inhibition of vinblastine binding to porcine tubulin preincubated with tubulin followed by vinblastine treatment measured after 2 hrs by immunoblot analysis.
The species named for experiment [14] is Sus scrofa. Kind of experiment: Binding affinity to porcine tubulin after overnight incubation by streptavidin pull down assay. The method, boiled down: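 Purified porcine neuronal tubulin incubated with biotin, biotinylated probe or control probe in NETN buffer at 4 °C. Streptavidin Dynabeads 1 h at 4 °C, six washes, then SDS-PAGE and α-tubulin immunoblot.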

Sequence of Tubulin alpha-1C chain (Homo sapiens) (Q9BQE3 whole entry, looked up): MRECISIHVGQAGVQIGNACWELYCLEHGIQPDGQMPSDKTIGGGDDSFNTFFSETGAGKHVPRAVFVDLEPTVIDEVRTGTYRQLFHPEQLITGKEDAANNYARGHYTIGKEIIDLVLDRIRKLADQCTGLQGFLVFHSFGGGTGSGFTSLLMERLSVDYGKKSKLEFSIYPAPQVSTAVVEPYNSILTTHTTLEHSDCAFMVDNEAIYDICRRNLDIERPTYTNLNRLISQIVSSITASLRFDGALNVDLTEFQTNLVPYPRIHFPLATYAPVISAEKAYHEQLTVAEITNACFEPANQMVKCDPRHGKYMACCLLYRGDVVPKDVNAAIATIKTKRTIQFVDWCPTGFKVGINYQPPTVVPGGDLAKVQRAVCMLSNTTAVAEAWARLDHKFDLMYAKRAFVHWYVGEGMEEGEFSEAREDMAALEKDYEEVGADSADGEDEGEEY
Sequence of Probable ATP-dependent RNA helicase DDX17 (Homo sapiens) (Q92841 whole entry): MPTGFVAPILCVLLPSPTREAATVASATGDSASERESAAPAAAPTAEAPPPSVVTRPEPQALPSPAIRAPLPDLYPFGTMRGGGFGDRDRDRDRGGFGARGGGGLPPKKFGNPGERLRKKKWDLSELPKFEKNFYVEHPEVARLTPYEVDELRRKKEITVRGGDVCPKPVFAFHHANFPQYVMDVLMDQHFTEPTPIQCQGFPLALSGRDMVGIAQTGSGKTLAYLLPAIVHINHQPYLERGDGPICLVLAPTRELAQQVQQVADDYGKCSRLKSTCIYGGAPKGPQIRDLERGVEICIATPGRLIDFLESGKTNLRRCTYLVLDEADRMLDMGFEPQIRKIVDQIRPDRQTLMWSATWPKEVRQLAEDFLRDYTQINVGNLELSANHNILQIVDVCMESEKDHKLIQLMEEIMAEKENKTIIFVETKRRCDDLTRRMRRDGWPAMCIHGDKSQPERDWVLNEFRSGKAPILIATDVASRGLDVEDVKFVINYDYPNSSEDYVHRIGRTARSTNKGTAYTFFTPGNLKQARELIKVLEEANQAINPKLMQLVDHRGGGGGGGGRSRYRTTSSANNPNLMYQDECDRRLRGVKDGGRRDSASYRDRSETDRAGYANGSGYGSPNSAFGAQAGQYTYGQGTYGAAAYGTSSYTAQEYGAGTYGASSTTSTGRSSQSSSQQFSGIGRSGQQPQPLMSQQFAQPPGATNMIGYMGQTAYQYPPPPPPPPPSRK
Sequence of Tubulin beta-4B chain (Homo sapiens) (P68371 whole entry): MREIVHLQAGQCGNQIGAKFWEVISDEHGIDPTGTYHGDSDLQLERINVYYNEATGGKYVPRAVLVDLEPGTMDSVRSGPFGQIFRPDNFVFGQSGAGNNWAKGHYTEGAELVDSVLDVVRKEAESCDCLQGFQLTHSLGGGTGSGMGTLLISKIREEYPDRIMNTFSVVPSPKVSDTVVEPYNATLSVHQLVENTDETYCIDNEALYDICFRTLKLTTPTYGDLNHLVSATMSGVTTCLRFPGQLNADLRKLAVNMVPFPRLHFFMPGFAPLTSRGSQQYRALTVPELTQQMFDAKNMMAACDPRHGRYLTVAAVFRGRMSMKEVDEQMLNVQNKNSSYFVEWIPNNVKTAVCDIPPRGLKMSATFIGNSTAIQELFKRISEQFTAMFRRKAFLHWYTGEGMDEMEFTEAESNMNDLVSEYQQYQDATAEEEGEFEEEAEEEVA
Sequence of Serine/arginine-rich splicing factor 9 (Homo sapiens) (Q13242 whole entry): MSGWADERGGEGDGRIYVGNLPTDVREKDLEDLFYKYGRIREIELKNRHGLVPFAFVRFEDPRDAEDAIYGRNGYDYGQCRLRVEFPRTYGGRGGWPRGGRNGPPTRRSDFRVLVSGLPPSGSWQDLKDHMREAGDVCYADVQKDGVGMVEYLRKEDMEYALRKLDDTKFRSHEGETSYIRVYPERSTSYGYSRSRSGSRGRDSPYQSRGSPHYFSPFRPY

Take `Cc1cc2c(=O)[nH]c(CSC(=S)N(CCCNC(=O)CCCC[C@@H]3SC[C@@H]4NC(=O)N[C@@H]43)Cc3ccc(C#N)cc3)nc2s1`: the Activity with A549 [1] was 35.7%; in the experiment with A549 [2], 15.3%; in experiment [6], 52.8%; in experiment [8], 63.8%; in experiment [11] it was 16.6%; in [12], 34.2%. Also, the inhibition result in the experiment listed under Sus scrofa [3], in the experiment listed under Sus scrofa [4], in the experiment listed under Sus scrofa [5], in the experiment filed under Sus scrofa [9], in the experiment listed under Sus scrofa [10] and in the experiment listed under Sus scrofa [13] was “Active” each time. The inhibition result in the experiment filed under Sus scrofa [7] is “inactive”. In the experiment listed under Sus scrofa [14], the result was Active.
